According to publication PMC10922102 (Cell chemical biology, 2023):

Assays:
MOLT-4 cells = experiment: CellTiter-Glo cytotoxicity in MOLT-4 cells; assay type: cell-based, human
in vitro = conditions: human
HBL-1 cells [1] = conditions: human, 72 h
[2] = target: T1, recombinant human DHFR•NADPH complex (Homo sapiens, UniProt P00374); experiment: Fluorescence polarization; assay type: binding
T1 sequence (P00374 1-187): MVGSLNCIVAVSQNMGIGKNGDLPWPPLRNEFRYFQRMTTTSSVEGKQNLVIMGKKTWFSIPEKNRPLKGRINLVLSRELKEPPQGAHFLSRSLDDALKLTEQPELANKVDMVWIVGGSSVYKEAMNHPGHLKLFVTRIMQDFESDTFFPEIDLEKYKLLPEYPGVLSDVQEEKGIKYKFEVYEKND

DHFR-HiBiT = target: T2, DHFR-HiBiT (Homo sapiens, UniProt P00374); experiment: DHFR HiBiT assay; assay type: cell-based; conditions: for Degradation potency (pDC50): DHFR-HiBiT, 24 h, 30°C, mean ±SD, three independent experiments, ND = not determined (inactive); for Emax: HBL1, read-out: Assay max response (%)
T2 sequence (P00374 1-187): T1 sequence (P00374 1-187)

HEK-293 cells = experiment: Live-cell imaging of cell growth; assay type: cell-based, human; conditions: live-cell imaging over 120 h
[3] = system: MTX sensitive (MTX^S) HBL-1 cells; experiment: Cell viability of MTX sensitive; assay type: cell-based; conditions: Homo sapiens, HBL1, read-out: EC50, cell viability
HBL-1 cells [4] = experiment: Folate cytotoxicity dependence; assay type: cell-based, human
HBL-1 cells [5] = experiment: cells; conditions: Homo sapiens, HBL1, read-out: EC50 in MTX-sensitive HBL-1 cells
[6] = system: MTX resistant (MTX^R) HBL-1 cells; experiment: Cell viability of MTX resistant; assay type: cell-based, human
HBL-1 cells [7] = experiment: Targeted metabolomics; assay type: cell-based, human; conditions: folate-replete media, 0.1 or 0.5 μM, 24 h
In short: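 HBL-1 cells were expanded in RPMI 1640 with 1 mM HEPES, 100 U/mL penicillin, 100 µg/mL streptomycin and 10% FBS at 37 °C, 5% CO2. Metabolites were eluted by LC-MS/MS gradient. Buffer A was acetonitrile and Buffer B was 5% acetonitrile with 20 mM ammonium acetate, pH 9.0. The gradient started at 85% A and fell to 50% A by 17 min.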

cellular DHFR = target: T3, cellular DHFR (Homo sapiens, UniProt P00374); experiment: Label-free quantitative proteomics of HBL-1 cells; assay type: cell-based; conditions: 1 μM, 24 h
T3 sequence (P00374 1-187): T1 sequence (P00374 1-187)

DHFR = target: T4, DHFR (Homo sapiens, UniProt P00374); experiment: Western blot analysis of cellular DHFR; assay type: cell-based
T4 sequence (P00374 1-187): T1 sequence (P00374 1-187)

SMILES: CN(Cc1cnc2nc(N)nc(N)c2n1)c1ccc(C(=O)N[C@@H](CCC(=O)NCCOCCOCCOCCNC(=O)COc2cccc3c2C(=O)N(C2CCC(=O)NC2=O)C3=O)C(=O)O)cc1 (stereo partly drawn) [Compound 3, (19S)-19-(4-(((2,4-diaminopteridin-6-yl)methyl)(methyl)amino)benzamido)-1-((2-(2,6-dioxopiperidin-3-yl)-1,3-dioxoisoindolin-4-yl)oxy)-2,16-dioxo-6,9,12-trioxa-3,15-diazaicosan-20-oic acid]
- CTG cytotoxicity compared to PROTAC 4 (MOLT-4 cells): more cytotoxic than PROTAC 4 by an order of magnitude
- EC50 at 72 h (in vitro): 2820 nM
- Cytotoxicity efficacy (viability, %CTG) (HBL-1 cells [1]): −72.1 ±7.9%
- cytotoxicity compared to PROTAC 4 (HBL-1 cells [1]): an order of magnitude improvement in cytotoxicity when compared to PROTAC 4
- IC50 [2]: 43.7 nM
- DHFR concentration in the HiBiT assay, % of DMSO control (DHFR-HiBiT; 24 h treatment, HBL-1 cells): ~ 40%
- Degradation potency (pDC50) (DHFR-HiBiT; HBL-1 cells): 6.27 ±0.21
- Emax (DHFR-HiBiT): -40.6 ± 1.8%

SMILES: CN(Cc1cnc2nc(N)nc(N)c2n1)c1ccc(C(=O)N[C@@H](CC(F)C(=O)O)C(=O)O)cc1 (stereo partly drawn) [FMTX, 2, (2S)-2-(4-(((2,4-diaminopteridin-6-yl)methyl)(methyl)amino)benzamido)-4-fluoropentanedioic acid, reference compound]
- EC50 at 72 h (in vitro): 1050 nM
- Cytotoxicity efficacy (viability, %CTG) (HBL-1 cells [1]): −65.7 ±5.7%
- IC50 [2]: 93.3 nM
- effect on cellular confluence (HEK-293 cells): reduced cellular confluence beginning after 48 h of treatment
- Emax (DHFR-HiBiT): 53.9 ± 5.2%

SMILES: CN(Cc1cnc2nc(N)nc(N)c2n1)c1ccc(C(=O)N[C@@H](CCC(=O)O)C(=O)O)cc1 [MTX, 1, Methotrexate, reference compound]
- EC50 [3]: 45.2 nM
- EC50 at 72 h (in vitro): 61.7 nM
- Cytotoxicity efficacy (viability, %CTG) (HBL-1 cells [1]): −68.7 ±5.7%
- increase of cytotoxicity in folate-depleted vs. folate-containing media (HBL-1 cells [4]): < 2 fold
- EC50 (HBL-1 cells [5]): < 100 nM
- EC50 ([6]; Homo sapiens, HBL1, 240 h, read-out: EC50, cell viability): 4.64 µM
- cellular dUMP levels (HBL-1 cells [7]): significant increase in dUMP levels
- effect on cellular confluence (HEK-293 cells): reduced cellular confluence beginning after 48 h of treatment

SMILES: CN1C(=O)CCC(N2C(=O)c3cccc(NCCCCCCCCNC(=O)CC[C@H](NC(=O)c4ccc(N(C)Cc5cnc6nc(N)nc(N)c6n5)cc4)C(=O)O)c3C2=O)C1=O (stereo partly drawn) [VSTX-IE3L, 7, N2-(4-(((2,4-diaminopteridin-6-yl)methyl)(methyl)amino)benzoyl)-N5-(8-((2-(1-methyl-2,6-dioxopiperidin-3-yl)-1,3-dioxoisoindolin-4-yl)amino)octyl)-L-glutamine]
- Cytotoxicity efficacy (viability, %CTG) (HBL-1 cells [1]): 6.2 ±4.4%
- cytotoxicity in folic acid-free, replete and rescue conditions (HBL-1 cells [4]): did not exhibit appreciable toxicity in any of the conditions
- IC50 [2]: 25.1 nM
- Emax (DHFR-HiBiT): 39.3 ± 6.6%
- change of cellular DHFR-HiBiT level (DHFR-HiBiT; HBL-1 cells): increase in cellular DHFR-HiBiT

SMILES: COC(=O)[C@H](CCC(=O)NCCCCCCCCNc1cccc2c1C(=O)N(C1CCC(=O)NC1=O)C2=O)NC(=O)c1ccc(N(C)Cc2cnc3nc(N)nc(N)c3n2)cc1 (stereo partly drawn) [VSTX-ME, 9, Methyl N2-(4-(((2,4-diaminopteridin-6-yl)methyl)(methyl)amino)benzoyl)-N5-(8-((2-(2,6-dioxopiperidin-3-yl)-1,3-dioxoisoindolin-4-yl)amino)octyl)-L-glutaminate]
- EC50 at 72 h (in vitro): 5750 nM
- change of cellular DHFR by proteomics (cellular DHFR): significant degradation of cellular DHFR
- Cytotoxicity efficacy (viability, %CTG) (HBL-1 cells [1]): −26.8 ±22.7%
- effect on cell viability between parental (MTX^S) and MTX^R HBL-1 cell lines [6]: unchanged
- cellular dUMP levels (HBL-1 cells [7]): only a modest increase
- purine nucleotides ATP and GTP relative to untreated control (HBL-1 cells [7]): decreased
- DHFR level by western blot (DHFR; 24 h, HBL-1, HEK-293, Jurkat, MOLT-4, DND-41, TALL-5 cells): consistently able to degrade DHFR across this cell panel at sub-micromolar concentrations
- DHFR degradation by western blot in MTX^R cells (DHFR; MTX^R HBL-1 cells): remained capable of degrading DHFR in the MTX^R cells
- Degradation potency (pDC50) (DHFR-HiBiT; HBL-1 cells): 7.56 ±0.29
- Emax (DHFR-HiBiT): -71.9 ± 2.1%
- time of maximum DHFR-HiBiT depletion (DHFR-HiBiT; HBL-1 cells, time course 5 to 72 h): 24 h

SMILES: CN(Cc1cnc2nc(N)nc(N)c2n1)c1ccc(C(=O)NC(CCC(=O)O)C(=O)NCCCCCCCCNc2cccc3c2C(=O)N(C2CCC(=O)NC2=O)C3=O)cc1 (centres unmarked) [VSTX-αE3L, 8, 4-(4-(((2,4-diaminopteridin-6-yl)methyl)(methyl)amino)benzamido)-5-((8-((2-(2,6-dioxopiperidin-3-yl)-1,3-dioxoisoindolin-4-yl)amino)octyl)amino)-5-oxopentanoic acid]
- Cytotoxicity efficacy (viability, %CTG) (HBL-1 cells [1]): −2.0 ±16.2%
- cytotoxicity in folic acid-free, replete and rescue conditions (HBL-1 cells [4]): showed no cytotoxicity
- IC50 [2]: 7240 nM
- Emax (DHFR-HiBiT): 21.2 ± 2.5%
- change of cellular DHFR-HiBiT level (DHFR-HiBiT; HBL-1 cells): did not lead to appreciable changes in DHFR-HiBiT concentration

SMILES: CN(Cc1cnc2nc(N)nc(N)c2n1)c1ccc(C(=O)N[C@@H](CCC(=O)NCCCCCCCCNc2cccc3c2C(=O)N(C2CCC(=O)NC2=O)C3=O)C(=O)O)cc1 (stereo partly drawn) [Versortrexate (VSTX), 6, N2-(4-(((2,4-diaminopteridin-6-yl)methyl)(methyl)amino)benzoyl)-N5-(8-((2-(2,6-dioxopiperidin −3-yl)-1,3-dioxoisoindolin-4-yl)amino)octyl)-L-glutamine]
- EC50 at 72 h (in vitro): 21400 nM
- Cytotoxicity efficacy (viability, %CTG) (HBL-1 cells [1]): −45.7 ±26.9%
- IC50 [2]: 85.1 nM
- Degradation potency (pDC50) (DHFR-HiBiT; HBL-1 cells): 6.43 ±0.18
- Emax (DHFR-HiBiT): -70.1 ± 0.4%
